# Experimental data: paper PMC6314015 (Bioorganic & medicinal chemistry, 2018)
# Entries after “also recorded” stand apart in the source; their conditions may differ.
# Legend:
# [1] = Solubility in aqueous buffers; format: physicochemical; settings: aqueous buffer
# [2] = same concentration (500 μM); cited from earlier work
# [3] = tested on: ARPE-19 retinal pigment epithelial cells; experiment: Inherent cytotoxicity, CellTiter-Blue viability; format: cell-based, human; settings: 72 h incubation, up to 100 μM
# How it was run: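 Confluent ARPE-19 cells (DMEM/F12 1:1 with 10% FBS, 37 °C, 5% CO2) were washed three times with MEM. Cells were exposed to prochelators at 5–100 μM final in MEM with up to 1% DMSO for 72 h. Viability measured by CellTiter-Blue; triplicate runs, standard deviation.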
# [4] = comparable solutions (500 μM); cited from earlier work
# [5] = cited from earlier work
# ARPE-19 cells [6] = experiment: Cytoprotection against paraquat-induced oxidative damage; format: cell-based, human; settings: 10 mM paraquat, 48 h; for cytoprotection against paraquat damage: prochelators; for cytoprotection against paraquat-induced cell death: chelators, Figure S5
# [7] = format: binding; settings: for calcein fluorescence upon addition of chelator: 4 μM chelator (2 equivalents), 2 μM calcein-Fe^3+, PBS pH 7.4
# How it was run: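 Fe3+-calcein formed by equilibrating 4 μM ferric ammonium citrate with 4 μM calcein in PBS for 4 h. Compounds were freshly made at 100 μM in PBS pH 7.4; for activation, 100 μM prochelator was incubated with 5 mM H2O2 for 12 h. 2 μM Fe3+-calcein plus 4 μM compound or mixture, 2 h, 25 °C; fluorescence at 485/535 nm. Triplicate wells averaged; calcein-only wells = 100%.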
# ARPE-19 cells [8] = experiment: Cytoprotection against H2O2-induced oxidative damage; format: cell-based, human
# How it was run: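 ARPE-19 cells were grown to confluence (DMEM/F12 1:1, 10% FBS, 37 °C, 5% CO2) and washed with MEM. Cells were pretreated 5 h with prochelators or chelators in MEM, then given 200 μM H2O2 (final) and incubated 19 h more. Viability read by CellTiter-Blue, as % of MEM-only control; H2O2-only as negative control; triplicate, SD.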
# [9] = cited from earlier work; remark: listed apart in the source
# [10] = 1H NMR characterization of hydrolytic stability in D2O; format: physicochemical
# How it was run: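 Prochelator stocks (10 mM in DMSO-d6) diluted to 500 μM in D2O with 5% DMSO-d6, or to 200 μM with 2% DMSO-d6 for one analog. Solutions equilibrated 1 h before 1H NMR. Intact prochelator and isoniazid fraction estimated by integrating the hydrazone-compound aromatic peak against the corresponding isoniazid peak.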
# [11] = UV-Vis spectrophotometry of hydrolysis equilibrium in PBS pH 7.4; format: physicochemical; settings: for hydrolysis equilibrium constant K: PBS pH 7.4, equilibrated mixtures at various concentrations; for fold improved hydrolytic stability compared to BSIH: from K values
# How it was run: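 DMSO stocks were diluted into PBS pH 7.4 (100 μM). Spectra were recorded in 1-cm quartz cuvettes every 1 min over 30 min; 100 μM isoniazid + 100 μM aldehyde fragment served as reference. For K, equilibrated solutions at several initial concentrations were read at 263 and 321 nm, and component concentrations were solved from fitted extinction coefficients. K = [INH][FBA]/[prochelator], averaged across concentrations.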
# [12] = pH 7.4, total ligand 10 µM, iron 1 µM; cited from earlier work
# H9c2 cardiomyoblasts = settings: after 72 h; cited from earlier work
# [13] = prochelators, 5 h pre-incubation, 200 μM H2O2, viability after 19 h
smiles,measurement,setting,value
COc1ccc(/C=N/NC(=O)c2ccncc2)c(O)c1 [(m-OMe)SIH],solubility,[1],≤ 50 µM
"CC1(C)OB(c2ccccc2/C=N/NC(=O)c2ccncc2)OC1(C)C [BSIH, (E)-N’-(2-(4,4,5,5-tetramethyl-1,3,2-dioxaborolan-2-yl)benzylidene)isonicotinohydrazide]",SIH generated from peroxide activation,[2],51%
same,cytotoxicity,[3],non-toxic
same,intact prochelator at equilibrium,[4],80%
same,stability in plasma,[5]; 10 h incubation in plasma,little degradation
same,cytoprotection against paraquat damage,ARPE-19 cells [6],failed to protect cells from paraquat damage; also recorded: lack of cytoprotection
"COc1ccc(O)c(/C=N/NC(=O)c2ccncc2)c1 [(p-OMe)SIH, (E)-N’-(2-hydroxy-5-methoxybenzylidene)isonicotinohydrazide]",calcein fluorescence upon addition of chelator,[7],more than 90%
same,cytoprotection against paraquat-induced cell death,ARPE-19 cells [6],~ 40%
"CNC(=S)N/N=C/c1ccccc1B1OC(C)(C)C(C)(C)O1 [BSMTH, (E)-N-methyl-2-(2-(4,4,5,5-tetramethyl-1,3,2-dioxaborolan-2-yl)benzylidene)hydrazine-1-carbothioamide]",cytoprotection from peroxide damage,ARPE-19 cells [8]; [13],lack of cytoprotection; also recorded: ineffective
same,cytoprotection against paraquat damage,ARPE-19 cells [6],lack of cytoprotection
"COc1ccc(B2OC(C)(C)C(C)(C)O2)c(/C=N/NC(=O)c2ccncc2)c1 [(p-OMe)BSIH, (E)-N’-(5-methoxy-2-(4,4,5,5-tetramethyl-1,3,2-dioxaborolan-2-yl)benzylidene)isonicotinohydrazide]",concentration effective for cytoprotection,ARPE-19 cells [8]; [13],25 µM
same,increase in H2O2-dependent conversion rate relative to the m-Cl compound,[9],~5 fold
same,INH at equilibrium,"[10]; 500 μM in D2O, 5% DMSO-d6, 1 h equilibration",15%
same,hydrolysis equilibrium constant K,[11],(1.1 ± 0.1) × 10^−5 M
same,fold improved hydrolytic stability compared to BSIH,[11],1.3 fold
"CC1(C)OB(c2cc3c(cc2/C=N/NC(=O)c2ccncc2)OCO3)OC1(C)C [(MD)BSIH, (E)-N’-((6-(4,4,5,5-tetramethyl-1,3,2-dioxaborolan-2-yl)benzo[d][1,3]dioxol-5-yl)methylene)isonicotinohydrazide]",concentration effective for cytoprotection,ARPE-19 cells [8]; [13],25 µM
same,cytotoxicity,[3],non-toxic
same,increase in chelator released compared to BSIH,[7]; after H2O2 activation,50%
same,hydrolysis fragments in the equilibrated solution,"[10]; 200 μM in D2O, 2% DMSO-d6",20%
same,"hydrolysis equilibrium constant K, fold lower than parent BSIH",[11],~ 2 fold
same,hydrolysis equilibrium constant K,[11],(8.0 ± 0.6) × 10^−6 M
same,fold improved hydrolytic stability compared to BSIH,[11],1.9 fold
same,cytoprotection against paraquat damage,ARPE-19 cells [6],dose-dependent recovery of cell viability
"COc1ccc(/C=N/NC(=O)c2cccnc2)c(O)c1 [(m-OMe)SNH, (E)-N’-(2-hydroxy-4-methoxybenzylidene)nicotinohydrazide]",solubility,[1],≥ 300 µM
same,calcein fluorescence upon addition of chelator,[7],more than 90%
O=C(O)CN(CC(=O)O)Cc1cc2c(cc1O)Oc1cc(O)c(CN(CC(=O)O)CC(=O)O)cc1C21OC(=O)c2ccccc21 [Calcein],pFe,[12],20.3
"O=C(N/N=C/c1ccccc1O)c1ccncc1 [SIH, (E)-N’-(2-hydroxybenzylidene)isonicotinohydrazide]",stability in buffer,[5]; buffer at pH 7.4,remains intact
same,stability in cell culture media and plasma,[5]; cell culture media and plasma,degrades within hours
same,cytoprotection against paraquat-induced cell death,ARPE-19 cells [6],~ 40%
"COc1ccc(/C=N/NC(=O)c2ccncc2)cc1B1OC(C)(C)C(C)(C)O1 [(m-OMe)BIIH, (E)-N’-(4-methoxy-3-(4,4,5,5-tetramethyl-1,3,2-dioxaborolan-2-yl)benzylidene)isonicotinohydrazide]",cytoprotection from peroxide damage,ARPE-19 cells [8]; [13],lack of cytoprotection
same,hydrolysis products by 1H NMR upon dilution in D2O,"[10]; 500 μM in D2O, 5% DMSO-d6",no additional peaks corresponding to potential hydrolysis products were observed
same,UV-Vis spectrum over time in PBS buffer,"[11]; PBS buffer, Figure S3",remains unchanged over time
"C/C(=N\NC(=O)c1ccncc1)c1ccccc1O [HAPI, (E)-N’-(1-(2-hydroxyphenyl)ethylidene)isonicotinohydrazide, reference compound]",cytoprotection against paraquat-induced cell death,ARPE-19 cells [6],~ 40%
"CC1(C)OB(c2ccccc2/C=N/NC(=S)Nc2ccccc2)OC1(C)C [BSPTH, (E)-N-phenyl-2-(2-(4,4,5,5-tetramethyl-1,3,2-dioxaborolan-2-yl)benzylidene)hydrazine-1-carbothioamide]",cytoprotection from peroxide damage,ARPE-19 cells [8]; [13],modest cellular protection
same,cytoprotection against paraquat damage,ARPE-19 cells [6],lack of cytoprotection
"COc1ccc(/C=N/NC(=O)c2cccnc2)c(B2OC(C)(C)C(C)(C)O2)c1 [(m-OMe)BSNH, (E)-N’-(4-methoxy-2-(4,4,5,5-tetramethyl-1,3,2-dioxaborolan-2-yl)benzylidene)nicotinohydrazide]",solubility,[1],≥ 300 µM
C/C(=N\NC(=O)c1ccncc1)c1ccccc1OCc1ccc(B2OC(C)(C)C(C)(C)O2)cc1 [BHAPI],TC50,H9c2 cardiomyoblasts,37.1 ± 7.7 µM
"Oc1ccccc1/C=N/NC(=S)Nc1ccccc1 [SPTH, (E)-2-(2-hydroxybenzylidene)-N-phenylhydrazine-1-carbothioamide]",calcein fluorescence upon addition of chelator,[7],failed to fully restore calcein emission
same,cytoprotection against paraquat-induced cell death,ARPE-19 cells [6],~ 40%
"CNC(=S)N/N=C/c1ccccc1O [SMTH, (E)-2-(2-hydroxybenzylidene)-N-methylhydrazine-1-carbothioamide]",cytoprotection from peroxide damage,"ARPE-19 cells [8]; chelators, H2O2-stressed cells, Figure S4",no protective effect
same,calcein fluorescence upon addition of chelator,[7],no effect on the quenched signal
same,cytoprotection against paraquat-induced cell death,ARPE-19 cells [6],failed to protect cells
